Legend:
[1] = tested on: protein arginine and protein lysine methyltransferases (PRMTs and PKMTs) in HT-29 colorectal cells; test: Protein methylation marks; type: cell-based; conditions: HT-29 cells, 6 days, positive control
Procedure, shortened: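 HT-29 colorectal cells were exposed to the test compound for 6 days. Soluble protein was then extracted and immunoblotted for symmetric dimethylarginine, asymmetric dimethylarginine and trimethyl-lysine marks. The SDMA positive control was a PRMT5-specific inhibitor, and the ADMA positive control was a type I PRMT (PRMT1/4) inhibitor.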

PNMT = conditions: read-out: apparent IC50; cited from earlier work

CC(=O)N1CCC(Nc2cc(C(=O)NC[C@H](O)CN3CCc4ccccc4C3)ncn2)CC1 [GSK3326595, reference compound]
SDMA (Western blot) [1]: no band corresponding to SDMA

NC(=O)c1cccc(C#CCN(CC[C@H](N)C(=O)O)C[C@H]2O[C@@H](n3cnc4c(N)ncnc43)[C@H](O)[C@@H]2O)c1 [LL320]
IC50 (PNMT): > 100 µM

CC(C)Oc1ccc(-c2c[nH]cc2CN(C)CCN)cc1 [MS023, reference compound]
ADMA (Western blot) [1]: no evidence of ADMA

Reference: PMC10646973 (Biochemistry, 2023)
